Data: ChEMBL document CHEMBL1275381, “Indeno[1,2-c]isoquinolin-5,11-diones conjugated to amino acids: Synthesis, cytotoxicity, DNA interaction, and topoisomerase II inhibition properties” (Bioorg Med Chem, 2010)
Calls of active or inactive are those of the source. The rule behind the calls is not given here.

test system: Calf thymus DNA; test: Displacement of DNA-bound ethidium bromide from calf thymus DNA by fluorescence assay; type: nucleic-acid assay; conditions: Bos taurus
Method in brief: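 Competitive displacement of ethidium bromide bound to CT DNA, EB/DNA molar ratio 12.6:10, in BPE buffer pH 7.1. Compound range 0.01–100 µM, DMSO stock diluted into buffer. Excitation 546 nm, emission 560–700 nm. C50 for EB displacement was obtained by curve fitting. Kapp = (1.26/C50)·K_ethidium, with K_ethidium = 10^7 M-1.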

In order of falling Kapp:
1. Cl.Cl.NCCCCC(N)CNCCn1c2c(c3ccccc3c1=O)C(=O)c1ccccc1-2 (centres undefined)  13.9 ×10⁶ /M
2. NCCCC[C@@H](N)C(=O)NCCCn1c2c(c3ccccc3c1=O)C(=O)c1ccccc1-2  11.1 ×10⁶ /M
3. Cl.NCC(=O)NCCn1c2c(c3ccccc3c1=O)C(=O)c1ccccc1-2  0.71 ×10⁶ /M
4. Cl.N[C@H](Cc1cnc[nH]1)C(=O)NCCCn1c2c(c3ccccc3c1=O)C(=O)c1ccccc1-2  0.69 ×10⁶ /M
5. Cl.NCC(=O)OCCn1c2c(c3ccccc3c1=O)C(=O)c1ccccc1-2  0.68 ×10⁶ /M
6. Cl.N[C@@H](Cc1cnc[nH]1)C(=O)NCCn1c2c(c3ccccc3c1=O)C(=O)c1ccccc1-2  0.65 ×10⁶ /M
7. Cl.N[C@@H](Cc1cnc[nH]1)C(=O)OCCn1c2c(c3ccccc3c1=O)C(=O)c1ccccc1-2  0.58 ×10⁶ /M

test system: not listed separately; test: Cytotoxicity against human HL60/MX2 cells after 72 hrs; type: functional, cell-based; conditions: HL-60, 72 h
Method in brief: (§1)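 HL60 and mitoxantrone-resistant HL60/MX2 leukemia cells were grown in RPMI 1640 with 10% FBS at 37 °C, 5% CO2. 2×10^4 exponentially growing cells per well were exposed to graded compound concentrations for 72 h. MTS tetrazolium was then added for 2 h and A492 read. IC50 is the concentration giving 50% growth inhibition. Resistance index = IC50(HL60/MX2)/IC50(HL60).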

In order of rising IC50:
1. Cl.NCC(=O)NCCn1c2c(c3ccccc3c1=O)C(=O)c1ccccc1-2  3 µM
2. Cl.N[C@@H](Cc1cnc[nH]1)C(=O)NCCn1c2c(c3ccccc3c1=O)C(=O)c1ccccc1-2  4 µM
3. Cl.N[C@H](Cc1cnc[nH]1)C(=O)NCCCn1c2c(c3ccccc3c1=O)C(=O)c1ccccc1-2  4.9 µM
4. Cl.Cl.NCCCCC(N)CNCCn1c2c(c3ccccc3c1=O)C(=O)c1ccccc1-2 (centres undefined)  5.5 µM
5. Cl.N[C@@H](Cc1cnc[nH]1)C(=O)OCCn1c2c(c3ccccc3c1=O)C(=O)c1ccccc1-2  23 µM
6. Cl.NCC(=O)OCCn1c2c(c3ccccc3c1=O)C(=O)c1ccccc1-2  27.5 µM

test system: HL-60; test: Resistance index, ratio of IC50 for human HL60/MX2 cells to IC50 for human HL60 cells; type: functional; conditions: not given; method in brief: as §1

In order of falling “Ratio IC50” value:
1. Cl.NCC(=O)OCCn1c2c(c3ccccc3c1=O)C(=O)c1ccccc1-2  5.56
2. Cl.N[C@@H](Cc1cnc[nH]1)C(=O)OCCn1c2c(c3ccccc3c1=O)C(=O)c1ccccc1-2  2.95
3. Cl.N[C@H](Cc1cnc[nH]1)C(=O)NCCCn1c2c(c3ccccc3c1=O)C(=O)c1ccccc1-2  1.75
4. Cl.NCC(=O)NCCn1c2c(c3ccccc3c1=O)C(=O)c1ccccc1-2  1.2
5. Cl.N[C@@H](Cc1cnc[nH]1)C(=O)NCCn1c2c(c3ccccc3c1=O)C(=O)c1ccccc1-2  1.11
6. Cl.Cl.NCCCCC(N)CNCCn1c2c(c3ccccc3c1=O)C(=O)c1ccccc1-2 (centres undefined)  0.72

target: T1, DNA topoisomerase 1 (Homo sapiens) (UniProt P11387); test: Effect on human DNA topoisomerase 1-mediated relaxation of supercoiled pUC19 DNA at 1 to 20 uM after 2 hrs using ethidium bromide staining by agarose gel electrophoresis; conditions: not given
T1 sequence (whole entry): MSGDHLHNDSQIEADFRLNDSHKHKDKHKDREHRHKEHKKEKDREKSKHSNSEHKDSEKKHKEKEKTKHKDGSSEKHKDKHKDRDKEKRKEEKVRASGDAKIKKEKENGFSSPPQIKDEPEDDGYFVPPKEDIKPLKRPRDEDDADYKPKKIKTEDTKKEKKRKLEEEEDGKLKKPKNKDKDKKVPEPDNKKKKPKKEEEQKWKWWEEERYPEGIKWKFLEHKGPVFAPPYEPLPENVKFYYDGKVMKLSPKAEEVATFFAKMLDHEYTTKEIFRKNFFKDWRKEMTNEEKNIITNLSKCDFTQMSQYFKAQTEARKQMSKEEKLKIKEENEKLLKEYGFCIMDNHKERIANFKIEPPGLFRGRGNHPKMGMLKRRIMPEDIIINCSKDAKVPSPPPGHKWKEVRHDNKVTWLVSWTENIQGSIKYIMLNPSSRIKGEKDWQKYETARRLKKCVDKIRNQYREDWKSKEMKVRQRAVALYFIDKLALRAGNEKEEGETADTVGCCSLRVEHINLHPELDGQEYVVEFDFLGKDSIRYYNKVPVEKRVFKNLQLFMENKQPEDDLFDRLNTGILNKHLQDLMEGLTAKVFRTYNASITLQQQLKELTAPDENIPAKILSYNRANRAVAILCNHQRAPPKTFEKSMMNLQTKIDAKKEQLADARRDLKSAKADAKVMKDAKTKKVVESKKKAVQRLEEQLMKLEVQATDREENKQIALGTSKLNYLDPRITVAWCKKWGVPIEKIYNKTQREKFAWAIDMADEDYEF

With `Cl.NCC(=O)OCCn1c2c(c3ccccc3c1=O)C(=O)c1ccccc1-2` the Activity was “Active”.
With `Cl.N[C@@H](Cc1cnc[nH]1)C(=O)NCCn1c2c(c3ccccc3c1=O)C(=O)c1ccccc1-2` the Activity was “Active”.
In the case of `Cl.N[C@H](Cc1cnc[nH]1)C(=O)NCCCn1c2c(c3ccccc3c1=O)C(=O)c1ccccc1-2`, the Activity is reported as “Active”.
For `Cl.Cl.NCCCCC(N)CNCCn1c2c(c3ccccc3c1=O)C(=O)c1ccccc1-2` (centres undefined), the Activity was “Active”.
In the case of `Cl.NCC(=O)NCCn1c2c(c3ccccc3c1=O)C(=O)c1ccccc1-2`, the Activity is reported as “Active”.
With `NCCCC[C@@H](N)C(=O)NCCCn1c2c(c3ccccc3c1=O)C(=O)c1ccccc1-2` the Activity was “Active”.

test system: HL-60; test: Cytotoxicity against human HL60 cells after 72 hrs; type: functional, cell-based; conditions: HL-60, 72 h; method in brief: as §1

In order of falling IC50:
1. Cl.N[C@@H](Cc1cnc[nH]1)C(=O)OCCn1c2c(c3ccccc3c1=O)C(=O)c1ccccc1-2  7.8 µM
2. Cl.Cl.NCCCCC(N)CNCCn1c2c(c3ccccc3c1=O)C(=O)c1ccccc1-2 (centres undefined)  7.6 µM
3. Cl.NCC(=O)OCCn1c2c(c3ccccc3c1=O)C(=O)c1ccccc1-2  4.95 µM
4. Cl.N[C@@H](Cc1cnc[nH]1)C(=O)NCCn1c2c(c3ccccc3c1=O)C(=O)c1ccccc1-2  3.6 µM
5. Cl.N[C@H](Cc1cnc[nH]1)C(=O)NCCCn1c2c(c3ccccc3c1=O)C(=O)c1ccccc1-2  2.8 µM
6. Cl.NCC(=O)NCCn1c2c(c3ccccc3c1=O)C(=O)c1ccccc1-2  2.5 µM

test system: Calf thymus DNA; test: Binding affinity to calf thymus DNA assessed as change in melting temperature at drug/DNA ratio 0.25; type: nucleic-acid assay; conditions: Bos taurus
Method in brief: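 CT DNA (20 µM, SDS-deproteinized, dialyzed; nucleotide concentration by ε 6600 M-1 cm-1) in BPE buffer (6 mM Na2HPO4, 2 mM NaH2PO4, 1 mM EDTA, pH 7.1), alone or with compound at drug/base pair ratios 0.05–0.5. A260 was recorded from 20 to 100 °C at 1 °C/min. Tm was taken from first-derivative plots, ΔTm = Tm(complex) − Tm(DNA alone). Mean of n = 3.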

In order of rising ΔTm:
1. Cl.NCC(=O)OCCn1c2c(c3ccccc3c1=O)C(=O)c1ccccc1-2  3 °C
2. Cl.N[C@@H](Cc1cnc[nH]1)C(=O)OCCn1c2c(c3ccccc3c1=O)C(=O)c1ccccc1-2  3 °C
3. Cl.N[C@@H](Cc1cnc[nH]1)C(=O)NCCn1c2c(c3ccccc3c1=O)C(=O)c1ccccc1-2  3.4 °C
4. Cl.NCC(=O)NCCn1c2c(c3ccccc3c1=O)C(=O)c1ccccc1-2  5 °C
5. Cl.N[C@H](Cc1cnc[nH]1)C(=O)NCCCn1c2c(c3ccccc3c1=O)C(=O)c1ccccc1-2  5.5 °C
6. NCCCC[C@@H](N)C(=O)NCCCn1c2c(c3ccccc3c1=O)C(=O)c1ccccc1-2  18.4 °C
7. Cl.Cl.NCCCCC(N)CNCCn1c2c(c3ccccc3c1=O)C(=O)c1ccccc1-2 (centres undefined)  23.8 °C

target: T1, DNA topoisomerase 1 (Homo sapiens); test: Effect on human DNA topoisomerase 1-mediated relaxation of supercoiled pUC19 DNA at 1 to 2 uM after 2 hrs using ethidium bromide staining by agarose gel electrophoresis; conditions: not given
Method in brief: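 Supercoiled pUC19 (130 ng) was incubated with 4 units human topoisomerase I at 37 °C for 45 min in buffer of 50 mM Tris pH 7.8, 50 mM KCl, 10 mM MgCl2, 1 mM DTT, 1 mM EDTA, 1 mM ATP, with compound at 1–20 µM. Reactions were stopped with SDS 0.25% and proteinase K 250 µg/mL at 50 °C for 30 min. Products ran on 1% agarose, 120 V, 2 h, then were EB-stained and imaged under UV.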

With `Cl.N[C@@H](Cc1cnc[nH]1)C(=O)OCCn1c2c(c3ccccc3c1=O)C(=O)c1ccccc1-2` the Activity was “Active”.
